{"source": "ChEMBL document CHEMBL1126061", "about": "“Cyclic RGD peptide analogues as antiplatelet antithrombotics” (J Med Chem, 1992)", "assay_type_in_all_cases": "protein-complex assay", "key": {"[1]": {"molecular_target": "T1, Integrin alpha-IIb/beta-3 (Homo sapiens, UniProt P05106+P08514)", "T1 sequence (P05106 27-788 limits assumed)": "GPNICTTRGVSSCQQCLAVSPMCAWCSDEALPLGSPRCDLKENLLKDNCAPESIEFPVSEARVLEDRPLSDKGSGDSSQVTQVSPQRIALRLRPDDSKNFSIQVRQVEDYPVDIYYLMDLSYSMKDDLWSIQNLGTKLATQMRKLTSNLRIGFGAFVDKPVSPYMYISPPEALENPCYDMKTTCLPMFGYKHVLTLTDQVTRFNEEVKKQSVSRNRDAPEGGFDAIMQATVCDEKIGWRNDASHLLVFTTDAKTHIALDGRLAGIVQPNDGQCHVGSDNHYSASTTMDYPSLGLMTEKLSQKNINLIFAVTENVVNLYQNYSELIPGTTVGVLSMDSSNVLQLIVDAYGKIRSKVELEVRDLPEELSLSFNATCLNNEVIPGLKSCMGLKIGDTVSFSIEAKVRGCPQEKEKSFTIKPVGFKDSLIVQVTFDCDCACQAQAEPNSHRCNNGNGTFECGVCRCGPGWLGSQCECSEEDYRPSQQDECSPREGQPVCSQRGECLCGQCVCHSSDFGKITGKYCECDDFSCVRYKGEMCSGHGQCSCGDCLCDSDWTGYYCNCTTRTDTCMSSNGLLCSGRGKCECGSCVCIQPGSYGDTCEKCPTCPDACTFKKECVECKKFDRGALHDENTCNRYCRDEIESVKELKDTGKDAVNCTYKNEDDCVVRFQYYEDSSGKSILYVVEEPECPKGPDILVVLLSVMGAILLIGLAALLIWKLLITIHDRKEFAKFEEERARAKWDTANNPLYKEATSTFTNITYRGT", "T1 sequence (P08514 32-887 limits assumed)": "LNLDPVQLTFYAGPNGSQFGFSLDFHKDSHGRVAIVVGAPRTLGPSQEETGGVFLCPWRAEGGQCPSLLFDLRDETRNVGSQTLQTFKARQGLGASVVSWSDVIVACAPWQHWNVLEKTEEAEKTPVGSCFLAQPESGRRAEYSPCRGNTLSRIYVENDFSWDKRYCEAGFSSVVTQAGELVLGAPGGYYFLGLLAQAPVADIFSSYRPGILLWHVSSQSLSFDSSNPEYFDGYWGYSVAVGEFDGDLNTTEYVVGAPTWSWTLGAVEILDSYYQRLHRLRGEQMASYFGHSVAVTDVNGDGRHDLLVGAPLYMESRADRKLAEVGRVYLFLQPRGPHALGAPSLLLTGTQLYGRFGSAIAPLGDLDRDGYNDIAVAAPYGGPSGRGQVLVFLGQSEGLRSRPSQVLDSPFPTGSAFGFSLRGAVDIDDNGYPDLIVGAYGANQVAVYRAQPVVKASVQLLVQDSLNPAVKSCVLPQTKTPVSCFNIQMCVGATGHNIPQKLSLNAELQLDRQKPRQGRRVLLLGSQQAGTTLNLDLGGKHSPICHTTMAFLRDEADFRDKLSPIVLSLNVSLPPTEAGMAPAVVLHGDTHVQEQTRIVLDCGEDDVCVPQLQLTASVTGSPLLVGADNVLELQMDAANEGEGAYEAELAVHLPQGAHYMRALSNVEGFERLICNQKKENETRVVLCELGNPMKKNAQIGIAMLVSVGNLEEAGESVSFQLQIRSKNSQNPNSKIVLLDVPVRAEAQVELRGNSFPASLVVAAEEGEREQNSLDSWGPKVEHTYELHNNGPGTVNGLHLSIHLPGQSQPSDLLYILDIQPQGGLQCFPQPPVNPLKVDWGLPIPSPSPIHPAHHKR", "T1 sequence (P08514 891-1039 limits assumed)": "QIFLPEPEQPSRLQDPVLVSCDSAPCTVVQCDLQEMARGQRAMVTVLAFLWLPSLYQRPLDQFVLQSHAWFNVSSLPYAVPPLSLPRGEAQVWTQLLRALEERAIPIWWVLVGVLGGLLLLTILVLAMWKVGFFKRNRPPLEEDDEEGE", "assay": "The compound was tested for the inhibition of fibrinogen receptor", "method_in_brief": "(§1)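 Solid-phase ELISA: human fibrinogen (10 µg/mL) coated, BSA-blocked; samples plus purified human platelet GPIIbIIIa (40 µg/mL) incubated 1 h at room temperature. Bound receptor detected with anti-GPIIbIIIa antibody AP3 (1 µg/mL, 1 h), then goat anti-mouse HRP (1 h); OPD/H2O2 at pH 5, stopped with H2SO4, absorbance 492-405 nm. IC50 from four-parameter fit; n ≥ 3.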"}, "[2]": {"molecular_target": "T1, Integrin alpha-IIb/beta-3", "assay": "Inhibition of Fibrinogen binding to Fibrinogen receptor", "method_in_brief": "as §1"}, "[3]": {"molecular_target": "T1, Integrin alpha-IIb/beta-3", "assay": "Inhibition of Fibrinogen receptor", "method_in_brief": "as §1"}}, "note": "*1 amine or outer side, *2 acyl side, *3 side chain or, on linkers, in order; H or OH if unused. Where a SMILES comes first, the peptide text is derived from it. Bridges are numbered along the chain shown (N, C = ends). [ ]: non-standard residue; d: D form. Cys(O)(CH2CO) = O=C([C@H](C[S+]([O-])CC(=O)[*:3])N[*:1])[*:2]"}
{"smiles": "N=C(N)NCCC[C@@H]1NC(=O)[C@@H](Cc2ccccc2)NC(=O)C[S+]([O-])C[C@@H](C(=O)O)NC(=O)[C@H](CC(=O)O)NC(=O)CNC1=O", "note": "(some centres undefined)", "values": [{"measurement": "IC50", "setting": "[1]", "value": 5.6, "unit": "nM"}, {"measurement": "IC50", "setting": "[2]", "value": 33, "unit": "nM"}]}
{"smiles": "CC(C)C[C@@H]1NC(=O)C[S+]([O-])C[C@@H](C(=O)O)NC(=O)[C@H](CC(=O)O)NC(=O)CNC(=O)[C@H](CCCN=C(N)N)NC1=O", "note": "(some centres undefined) (LRGD[Cys(O)(CH2CO)]-OH; lactam N-5)", "values": [{"measurement": "IC50", "setting": "[1]", "value": 3.9, "unit": "nM"}, {"measurement": "IC50", "setting": "[2]", "value": 25, "unit": "nM"}]}
{"smiles": "N=C(N)NCCC[C@H](N)C(=O)NCC(=O)N[C@@H](CC(=O)O)C(=O)N[C@@H](Cc1ccccc1)C(=O)O", "note": "(H-RGDF-OH)", "values": [{"measurement": "IC50", "setting": "[3]", "value": 31, "unit": "nM"}]}
{"smiles": "N=C(N)NCCC[C@@H]1NC(=O)[C@H](CO)NC(=O)C[S+]([O-])C[C@@H](C(=O)O)NC(=O)[C@H](CC(=O)O)NC(=O)CNC1=O", "note": "(some centres undefined) (SRGD[Cys(O)(CH2CO)]-OH; lactam N-5)", "values": [{"measurement": "IC50", "setting": "[1]", "value": 8, "unit": "nM"}, {"measurement": "IC50", "setting": "[2]", "value": 50, "unit": "nM"}]}
{"smiles": "N=C(N)NCCC[C@@H]1NC(=O)[C@H](Cc2ccccc2)NC(=O)C[S+]([O-])C[C@@H](C(=O)O)NC(=O)[C@H](CC(=O)O)NC(=O)CNC1=O", "note": "(some centres undefined)", "values": [{"measurement": "IC50", "setting": "[1]", "value": 6.6, "unit": "nM"}, {"measurement": "IC50", "setting": "[2]", "value": 16, "unit": "nM"}]}
